From the EternaBench riboswitch data

System: MS2 coat protein
Assay: apparent Kd, MS2 coat protein; higher = weaker binding; RNA-MaP array; theophylline 2 mM where present
In short: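 Apparent Kd: the median of filtered binding-curve fits from single clusters. Designs were transcribed on Illumina sequencing-chip clusters by stalled E. coli RNA polymerase and titrated with SNAP-549-labelled MS2 coat protein from 0.7 or 1.5 nM, doubling to 3 µM, in 100 mM Tris-HCl pH 7.5, 80 mM KCl, 4 mM MgCl2, BSA, DTT, yeast tRNA and Tween-20. Each series ran without and then with constant ligand, and green signal was normalised to red-channel RNA signal and control-cluster median Fmax.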

[1] = designed as: ON switch for theophylline, no ligand
[2] = ligand present: theophylline, designed as: ON switch for theophylline
[3] = designed as: OFF switch for theophylline, no ligand
[4] = ligand present: theophylline, designed as: OFF switch for theophylline

Row | Sequence | apparent Kd [1] | apparent Kd [2] | apparent Kd [3] | apparent Kd [4]
1 | CUCGGUUGAUCCUAGCUGCCGAGAGGUGAUACCAGCAUCGAAAGAUGCCCUUGGCAGCACCAACAUGAGGAUCACCCAUGUAAUA | 55.1 nM | 483 nM |  | 
2 | ACGAUGCGACAUGAGGAUCACCCAUGUGAUACCAGCCUGGAAACAGGCCCUUGGCAGCACAAAUACUCCAGAAACGCAUCGAAUA |  |  | 267 nM | 439 nM
3 | AGACAUGUAAGAUAAAUGACUUAUACAGAUACCAGACUAGUCAAUGUCCCUUGGCAGCUGCAUAACAUGAGGAUCACCCAUGUAA |  |  | 26.7 nM | 32.7 nM
4 | UUAAUGGAGCUUUAAUUUACGAUUUCUGAUACCAGUGUUUCAUUUCACCCUUGGCAGCAGUGACAUGAGGAUCACCCAUGUAAUA | 25.4 nM | 23.5 nM |  | 
5 | CGUGUCGUAACUGAUACCAGUGUACUGACAUGAGGAUCACCCAUGUUGGGUUUUGUUGUACACCCUUGGCAGCAGAAUCGAUACG |  |  | 76.9 nM | 119 nM
6 | GUAUGGAAACAUACUUGGGUAUCAUGAGAUACCAGUACAGAAAUGUACCCUUGGCAGCUCAAGCAUACAUGAGGAUCACCCAUGU |  |  | 18 nM | 27.1 nM
7 | ACAUGAGGAUCACCCAUGUUCCUCAUUGAUACCAGUGAAUUUAGACGCCCUUGGCAGCGAGUUUUUUUAUAAGAUUUUUUUUUUU |  |  | 626 nM | 1320 nM
8 | CCUGCGUUUCUUUUCUUUCGCAGGAAUGAUACCAGUAGGGAAACCUACCCUUGGCAGCAUGGGACAUGAGGAUCACCCAUGUUUU | 166 nM | 33.4 nM |  | 
9 | AUAAGUAAUGUUUCGUGUAUUAUUACAGAUACCAGACUAUCCUAUGUCCCUUGGCAGCUGGAUUACAUGAGGAUCACCCAUGUUG |  |  | 16.4 nM | 24.9 nM
10 | GCCAGACAUGAGGAUCACCCAUGUAGCGAUACCAGCUCUGUUGUGAGCCCUUGGCAGCGCACUGGCAUCGUAGGUGAUCCAAUAA | 75.2 nM | 187 nM |  | 
11 | AGAUUAAAGAGUGAUACCAGACUACAUGAGGAUCACCCAUGUUACAUUUGAGUAGCUUUAGUCCCUUGGCAGCACUUUAUGUACA |  |  | 45.5 nM | 17.6 nM
12 | AUCGUACCUGAGGAUACCAGCAUGUGAUCAUAACAUGAGGAUCACCCAUGUAAUCAGUGAUGCCCUUGGCAGCUUGAUCGGUACA | 80.1 nM | 24.9 nM |  | 
13 | AUCGUACCUGAUGAUACCAGCAUGUGAUCGUAACAUGAGGAUCACCCAUGUGAUCAGUGAUGCCCUUGGCAGCAUGAUCGGUACA | 35.4 nM | 14.7 nM |  | 
14 | UCGUGGUCCGCAAGGACCGGGAGUUGCGAUACCAGCACGGUAACGUGCCCUUGGCAGCGCACAUGAGGAUCACCCAUGUGGUGUU |  |  | 229 nM | 514 nM
15 | GAUGAUAUUGCAGAUACCAGACACAUGAGGAUCACCCAUGUCUCUGAGAUGAAGGAUCGUGUCCCUUGGCAGCUGCGAUAUCAUC |  |  | 32.7 nM | 338 nM
16 | CGAUCUUUCGAAAGAAGGAUCGAGUCUGAUACCAGAGACGAAAGUCUCCCUUGGCAGCAGUGCCAACAUGAGGAUCACCCAUGUU | 15.8 nM | 15.5 nM |  | 
17 | UCGUGUGUUUCGGAUACCAGUGAAAUCGAUACAUGAGGAUCACCCAUGUGAGAGGAUGUACACCCUUGGCAGCUGUCUGUAUCUG | 13.1 nM | 13.7 nM |  | 
18 | ACCUCACUCUCUGAUACCAGCUAAUAACAUGAGGAUCACCCAUGUCAGACUUGUAUUGAUAGCCCUUGGCAGCAGAGGUAACUGC |  |  | 9.39 nM | 11.3 nM
19 | UGAUCCUGCAGGGAUACCAGCGCCGCUUGAUAACUGUGCACAUGAGGAUCACCCAUGUAGCGCCCUUGGCAGCCCAGCUAGAGGG | 25.4 nM | 23 nM |  | 
20 | CUCUGAGUGAGUAAUCACUCAGAGGCGGAUACCAGCGAGGUCCAUCGCCCUUGGCAGCCGAACAUGAGGAUCACCCAUGUCGGUA | 10.7 nM | 14.6 nM |  | 
